Experimental data: the EternaBench riboswitch data

Test system: MS2 coat protein
Assay: apparent Kd, MS2 coat protein; higher = weaker binding; RNA-MaP array; FMN 200 µM where present
Summary of the method: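 Each design was made on Illumina sequencing-chip clusters by stalled E. coli RNA polymerase and titrated with SNAP-549-labelled MS2 coat protein from 0.7 or 1.5 nM, doubling to 3 µM, in the absence and then the presence of constant ligand. The buffer was 100 mM Tris-HCl pH 7.5, 80 mM KCl, 4 mM MgCl2, BSA, DTT, yeast tRNA and Tween-20. The apparent Kd is the median of filtered per-cluster fits of binding curves, with green signal normalised to red-channel RNA signal and control-cluster median Fmax.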

[1] = designed as: OFF switch for flavin mononucleotide, no ligand
[2] = ligand present: flavin mononucleotide, designed as: OFF switch for flavin mononucleotide
[3] = designed as: ON switch for flavin mononucleotide, no ligand
[4] = ligand present: flavin mononucleotide, designed as: ON switch for flavin mononucleotide

| Sequence | apparent Kd [1] [nM] | apparent Kd [2] [nM] | apparent Kd [3] [nM] | apparent Kd [4] [nM] |
| --- | --- | --- | --- | --- |
| UAUAUAUAGUAAGGAUAUGUAUUUAUAUUAUAAACAGAAGGUACUGACAUGAGGAUCACCCAUGUUUUAGUGUGGGCAUGUAGA | 77.9 | 114 |  |  |
| UAUAUAUAGUAAGGAUAUGUAUUUAUUUCAUAAACAGAAGGUACUGACAUGAGGAUCACCCAUGUUUUAGUGUGGGCAUGUAGA | 81.8 | 121 |  |  |
| UAUAUUAACAAGAAGGCUAACAUGAGGAUCACCCAUGUUGUACAUGGAUAUAGAGGAUAUUGCUAAUAAUUAUUUAUCAUAAUU | 20.4 | 18.3 |  |  |
| UAUAUUUAUGUAGGAUAUGGUAUAUAAAAUAUACCAGAAGGACAUGAGGAUCACCCAUGUAUGAAAUUCCAUAAUUGCCGUGUA | 12.7 | 14.8 |  |  |
| UAUGUGUCAGGAUAUUGUUAAUUUAGUUGUUUGUAUUAGUUCGAGAAGGGACAUGAGGAUCACCCAUGUUGUUU | 31.9 |  |  |  |
| UAUGUUGUUGUGAGGAUAUACUUUGUUUGACCGUAGUAGAAGGCACAUGAGGAUCACCCAUGUAGAUUUUUGGU | 9.74 | 13.6 |  |  |
| UAUUAACACGAAGGAUAUGGUUACAUGAGGAUCACCCAUGUAUGUAUAUUGAUCUAGAUUUUUAACCAGAAGGUCGUGAGUAAA | 50.8 | 72.2 |  |  |
| UAUUAAUGCAAGGAUAUGCUAUUAAUUUUUUUUGCAGAAGGUGCAACAUGAGGAUCACCCAUGUUUGAGGGUAU | 66.8 | 67.8 |  |  |
| UAUUGAGCAGGAUAUUAACGGGUUUACAUGAGGAUCACCCAUGUGGUCCCGUGUUAGCUAUAAGAAGGGCUGAUGA | 35.5 | 120 |  |  |
| UAUUGUUCCUGAGGAUAUCAGUUGUUUGCAUUAUGAGAAGGCAGUACAUGAGGAUCACCCAUGUUGGGAUUUGAUAGAAUGAUA |  |  | 185 | 195 |
| UAUUUAAUCAUAGGAUAUAGUGUGUAAUUUGGACUAGAAGGAUGUAACAUGAGGAUCACCCAUGUGGUAAAUGGGAUACAUUCC |  |  | 125 | 132 |
| UAUUUACAUGAGGAUCACCCAUGUCAGGAUAUGCGUCUAUCGUCGAAAGACGAUAGUUGCAGAAGGGACAAUAU | 62.8 | 123 |  |  |
| UAUUUACAUGAGGAUCACCCAUGUCAGGAUAUGCUUCUAUCGUCGAAAGACGAUAGUUGCAGAAGGGACAAUAU | 58.6 | 106 |  |  |
| UAUUUUAACUAAGGAUAUCUAUAUUAAUUUGAAACAUGAGGAUCACCCAUGUUCAUGGGUUUAUAAGAGAAGGUAGAUGAAUAA |  |  | 48.7 | 20.7 |
| UCAAAUGCCGUAGGAUAUAAUGUGCGCCGUCCGUGAGAUGUAAAUUGACAUGAGGAUCACCCAUGUUAGAAGGGCGGCAUCAGC | 5.88 | 5.92 |  |  |
| UCACAGUCAGGAUAUUCUGUGUAGGUUGCGCCUCAAGCACUGAAGAAGGGACAUGAGGAUCACCCAUGUUCCUC | 15.5 | 18.7 |  |  |
| UCAGGAGUCACAGGAUAUCCGGCAUAGCAUACAGGAGAAGGGUGAUCACAAGCACAUGAGGAUCACCCAUGUGACAUUUGUGGA |  |  | 115 | 49.5 |
| UCAGGCUUCGAGAAGGACAUGAGGAUCACCCAUGUGCGUGUGAAGCAGCCGUGAGGCUGCAUCAUGUAGGAUAUCGGAGUCUGC | 82 | 418 |  |  |
| UCAUACAUGAGGAUCACCCAUGACAUGAGGAUCACCCAUGUGCAGGAUAUACGUGAUAUAAUAUAGUAGAAGGGCAGACUAUAU | 51.9 | 57.6 |  |  |
| UCAUACAUUCGAGGAUAUCGGUGAUAACUCAAACGAGAAGGCGAUUUAAAACAUAAUGCUGUAGACAUGAGGAUCACCCAUGUA |  |  | 476 | 182 |
| UCAUGAAGGACAGGAUAUGGACAUGAGGAUCACCCAUGUACAUGGGAUUAUAUACUGAAUUUAUACUAGAAGGGUUACAUAAAU | 44.7 | 30.2 |  |  |

| Sequence | apparent Kd [1] [nM] | apparent Kd [2] [nM] | apparent Kd [3] [nM] | apparent Kd [4] [nM] |
| --- | --- | --- | --- | --- |
| UCAUUGAUUGUGAGGAUAUCGAUGUGAUGGAUUGUCGAGAAGGCACAUGAGGAUCACCCAUGUGGGUGUGGGCU | 864 | 454 |  |  |
| UCAUUUCUGUUAGGAUAUUAAAACAUGACGAUACAUGAGGAUCACCCAUGUUAAGAAGGAACAAAUACAUAUAAUGCAAUGUUC | 12.5 | 10.7 |  |  |
| UCCAACCCUGUGAGGAUAUCGUCCAUUUUUUGUUCCGAGAAGGCACAUGAGGAUCACCCAUGUUUUUUAUUUUU | 28.1 | 93.7 |  |  |
| UCCACUGCUGAGAAGGGAUAGAUAUCGUUCUAGUCAGGAUAUCAAUACAGUGCAGCAUGAGGACAUGAGGAUCACCCAUGUAUU |  |  | 14.2 | 10.9 |
| UCCAUCGUAUGAGGAUAUGGAACUGAAACAGUUCCAGAAGGCAUGUCAAUAGACAUGAGGAUCACCCAUGUAUUAUCGAUGGAA |  |  | 429 | 42.9 |
| UCCCUGUGAGGAUAUCUCUUUGAGUGCGGCGAAUUCAGGUGGGAGAAGGCACAUGAGGAUCACCCAUGUAUUGC | 40.2 | 73 |  |  |
| UCCCUUAGUGUAAGGAUAUCGUUCCAUUGACGGAGCGAGAAGGUACAUGAGGAUCACCCAUGUGUCAAUGCCGG | 20 | 54.4 |  |  |
| UCCUACAUCGGAGGAUAUCAUGUGUAAACAUGAGGAUCACCCAUGUCGUACGAUAGUACGGAGAUUGAGAAGGCCGAUGUAGGU |  |  | 93.9 | 17.3 |
| UCCUACAUGGGAGGAUAUCCUCAUGAGACAUGAGGAUCACCCAUGUAUUAUAAGCCGAAAGGCAAGGAGAAGGCCCAUGUAGGU |  |  | 34.9 | 18 |
| UCCUCACAUGAGGAUCACCCAUGUCAGGAUAUCUGCGAGCAAUGGCCAAGGCCACUCAGGAGAAGGGACGUCAA | 16.3 | 22.3 |  |  |
| UCCUGAUUGAGAGGUAGGAGUGGUAGAAGGCGACCGGUGCCAGAUGACAUGAGGAUCACCCAUGUCGAGGAUAUACCACUGAAU | 7.38 | 12.4 |  |  |
| UCCUGAUUGAGAGUUAGGAGUGGUAGAAGGCGACCGGUGCCAGAUGACAUGAGGAUCACCCAUGUCGAGGAUAUACCACAGAAU | 8.04 | 15.4 |  |  |
| UCCUGGCGAGGAUAUACAAAGUUUUUUACGUUUUGUUACGAACAUGAGGAUCACCCAUGUAGAAGGUGCUGCUG | 62.2 | 58.1 |  |  |
| UCCUUAAACACAGGAUAUCCUGCCGUACAUGAGGAUCACCCAUGUCCGGUCGGAGAAGGGUGGCGAAGGUAUGUGCGAAUUAAG |  |  | 8.23 | 5.41 |
| UCCUUGUCCUGAGGAUAUCCGCGGUUCCCAAAAGGAGAAGGCAGGACAUGAGGAUCACCCAUGUACCCAGAAAACGUGCAGAGC | 9.39 | 33.8 |  |  |
| UCGACCAGCGCCAGUCAAACAUGAGGAUCACCCAUGUACUCCAGAAGGCCGCCCAAGAACGGAGUGGAGGAUAUGGAGGUUCUC |  |  | 43.2 | 36.7 |
| UCGACCGGCGCCGGUCGAACAUGAGGAUCACCCAUGUACUCCAGAAGGCCGCCCAAGAACGGAGUGGAGGAUAUGGAGGUUCUC |  |  | 77.1 | 22.3 |
| UCGCCAGGUACAGGAUAUGUGGAUCAGUCAAGUAAUUUGCUGAACAUGAGGAUCACCCAUGUAUCACAGAAGGGUGCCUCAAAA |  |  | 173 | 8.41 |
| UCGCUGCGAGGAUAUACAUGAGGAUCACCCAUGUACGGGUCCGGGUCUAAGUUGAUAAGUAGAAGGCGCAGUGA | 125 | 112 |  |  |
| UCGCUGCGAGGAUAUACAUGAGGAUCACCCAUGUACGGGUCCGGGUCUUCGUCUAUUGGUAGAAGGCGCAGUGA | 54.2 | 277 |  |  |
| UCGCUGUCAGGAUAUCUUAUAUAGAACAUGAGGAUCACCCAUGUUCAUGUAUUCUGUGAGAGAGAAGGGACUCCUU | 15 | 17.4 |  |  |
